In brackets after ≈: the same amount, converted by molar mass. Activity calls are given as the source filed them. No cut-off for these calls is given here.
What was measured:
[1] = tested on: Prescottella equi; test: Antibacterial activity against Rhodococcus equi W5234 harboring GyrA Ser83Arg mutation selected on 8 ug/ml of compound treated culture by broth microdilution method; assay type: functional; conditions: Rhodococcus (subgen. Prescottella) equi
Outline: (§1)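 Mutants were selected by plating at least 1 × 10^10 cells, grown 48 h at 35°C in brain heart infusion broth, on ciprofloxacin-containing Columbia blood agar base for 4 days at 35°C. Each was confirmed by two passages at the selecting concentration and one drug-free passage. MIC was then read by broth microdilution in cation-supplemented Mueller-Hinton broth per CLSI M24-A. Each experiment was done twice.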

[2] = tested on: Prescottella equi; test: Antibacterial activity against Rhodococcus equi W5234 harboring GyrA Asp87Gly mutation selected on 6 ug/ml of compound treated culture by broth microdilution method; assay type: functional; conditions: Rhodococcus (subgen. Prescottella) equi; outline: as §1
[3] = tested on: Prescottella equi; test: Antibacterial activity against Rhodococcus equi W5234 harboring GyrA Ser83Ile mutation selected on 16 ug/ml of compound treated culture by broth microdilution method; assay type: functional, organism-based; outline: as §1
[4] = tested on: Prescottella equi; test: Antibacterial activity against Rhodococcus equi ATCC 6939T harboring GyrA Gly81Cys mutation selected on 4 ug/ml of compound treated culture by broth microdilution method; assay type: functional; conditions: Rhodococcus (subgen. Prescottella) equi; outline: as §1
[5] = tested on: Prescottella equi; test: Antibacterial activity against Rhodococcus equi W5234 harboring GyrA Ser83Ile mutation selected on 12 ug/ml of compound treated culture by broth microdilution method; assay type: functional; conditions: Rhodococcus (subgen. Prescottella) equi; outline: as §1
[6] = tested on: Prescottella equi; test: Antibacterial activity against Rhodococcus equi ATCC 6939T selected on 1 ug/ml of compound treated culture by broth microdilution method; assay type: functional; conditions: Rhodococcus (subgen. Prescottella) equi; outline: as §1
[7] = tested on: Prescottella equi; test: Antibacterial activity against Rhodococcus equi ATCC 6939T selected on 4 ug/ml of compound treated culture by broth microdilution method; assay type: functional; conditions: Rhodococcus (subgen. Prescottella) equi; outline: as §1
[8] = tested on: Prescottella equi; test: Antibacterial activity against Rhodococcus equi ATCC 6939T harboring GyrA Asp87Asn mutation selected on 6 ug/ml of compound treated culture by broth microdilution method; assay type: functional; conditions: Rhodococcus (subgen. Prescottella) equi; outline: as §1
[9] = tested on: Prescottella equi; test: Antibacterial activity against Rhodococcus equi W5234 harboring GyrA Ser83Ile mutation selected on 4 ug/ml of compound treated culture by broth microdilution method; assay type: functional; conditions: Rhodococcus (subgen. Prescottella) equi; outline: as §1
[10] = tested on: Prescottella equi; test: Antibacterial activity against Rhodococcus equi ATCC 6939T harboring GyrA Asp87Gly mutation selected on 6 ug/ml of compound treated culture by broth microdilution method; assay type: functional; conditions: Rhodococcus (subgen. Prescottella) equi; outline: as §1
[11] = tested on: Prescottella equi; test: Antibacterial activity against Rhodococcus equi ATCC 6939T harboring GyrA Ser83Arg mutation selected on 12 ug/ml of compound treated culture by broth microdilution method; assay type: functional; conditions: Rhodococcus (subgen. Prescottella) equi; outline: as §1
[12] = tested on: Prescottella equi; test: Antibacterial activity against Rhodococcus equi W5234 harboring GyrA Asp87Gly mutation selected on 4 ug/ml of compound treated culture by broth microdilution method; assay type: functional, organism-based; outline: as §1
[13] = tested on: Prescottella equi; test: Antibacterial activity against Rhodococcus equi ATCC 6939T harboring GyrA Asp87His mutation selected on 6 ug/ml of compound treated culture by broth microdilution method; assay type: functional; conditions: Rhodococcus (subgen. Prescottella) equi; outline: as §1
[14] = tested on: Prescottella equi; test: Antibacterial activity against Rhodococcus equi ATCC 6939T harboring GyrA Ser83Arg mutation selected on 8 ug/ml of compound treated culture by broth microdilution method; assay type: functional; conditions: Rhodococcus (subgen. Prescottella) equi; outline: as §1
[15] = tested on: Prescottella equi; test: Antibacterial activity against Rhodococcus equi W5234 harboring GyrA Ser83Arg mutation selected on 16 ug/ml of compound treated culture by broth microdilution method; assay type: functional; conditions: Rhodococcus (subgen. Prescottella) equi; outline: as §1
[16] = tested on: Prescottella equi; test: Antibacterial activity against Rhodococcus equi W5234 harboring GyrA Ser83Ile mutation selected on 8 ug/ml of compound treated culture by broth microdilution method; assay type: functional; conditions: Rhodococcus (subgen. Prescottella) equi; outline: as §1
[17] = tested on: Prescottella equi; test: Antibacterial activity against Rhodococcus equi ATCC 6939T harboring GyrA Asp87Gly mutation selected on 8 ug/ml of compound treated culture by broth microdilution method; assay type: functional; conditions: Rhodococcus (subgen. Prescottella) equi; outline: as §1
[18] = tested on: Prescottella equi; test: Antibacterial activity against Rhodococcus equi W5234 harboring GyrA Asp87Asn mutation selected on 6 ug/ml of compound treated culture by broth microdilution method; assay type: functional, organism-based; outline: as §1
[19] = tested on: Prescottella equi; test: Antibacterial activity against Rhodococcus equi W5234 selected on 1 ug/ml of compound treated culture by broth microdilution method; assay type: functional; conditions: Rhodococcus (subgen. Prescottella) equi; outline: as §1
[20] = tested on: Prescottella equi; test: Antibacterial activity against Rhodococcus equi ATCC 6939T harboring GyrB Asn464Asp mutation selected on 1 ug/ml of compound treated culture by broth microdilution method; assay type: functional, organism-based; outline: as §1
[21] = tested on: Prescottella equi; test: Antibacterial activity against Rhodococcus equi ATCC 6939T harboring GyrA Ser83Arg mutation selected on 2 ug/ml of compound treated culture by broth microdilution method; assay type: functional, organism-based; outline: as §1
[22] = tested on: Prescottella equi; test: Antibacterial activity against Rhodococcus equi ATCC 6939T harboring GyrA Ser83Ile mutation selected on 8 ug/ml of compound treated culture by broth microdilution method; assay type: functional; conditions: Rhodococcus (subgen. Prescottella) equi; outline: as §1
[23] = tested on: Prescottella equi; test: Antibacterial activity against Rhodococcus equi W5234 harboring GyrA Asp87Asn mutation selected on 8 ug/ml of compound treated culture by broth microdilution method; assay type: functional, organism-based; outline: as §1
[24] = tested on: Prescottella equi; test: Antibacterial activity against Rhodococcus equi ATCC 6939T harboring GyrA Asp87Tyr mutation selected on 4 ug/ml of compound treated culture by broth microdilution method; assay type: functional, organism-based; outline: as §1
[25] = tested on: Prescottella equi; test: Antibacterial activity against Rhodococcus equi W5234 harboring GyrA Ser83Arg mutation selected on 4 ug/ml of compound treated culture by broth microdilution method; assay type: functional; conditions: Rhodococcus (subgen. Prescottella) equi; outline: as §1

O=C(O)c1cn(C2CC2)c2cc(N3CCNCC3)c(F)cc2c1=O [CIPROFLOXACIN] was tested, and the MIC [1] was 32 µg/mL (≈ 96.6 µM), the MIC [2] was 16 µg/mL (≈ 48.3 µM) and the MIC [3] was “inactive”. It also gave an MIC [4] of 8 µg/mL (≈ 24.1 µM), an MIC [5] of 64 µg/mL (≈ 193 µM) and an MIC [6] of 1 µg/mL (≈ 3.02 µM). For the same compound, the MIC [7] was 4 µg/mL (≈ 12.1 µM), the MIC [8] was 16 µg/mL (≈ 48.3 µM) and the MIC [9] was 32 µg/mL (≈ 96.6 µM). For the same compound, the MIC [10] was 16 µg/mL (≈ 48.3 µM), the MIC [11] was 128 µg/mL (≈ 386 µM) and the MIC [12] was “inactive”. It also gave an MIC [13] of 16 µg/mL (≈ 48.3 µM), an MIC [14] of 64 µg/mL (≈ 193 µM) and an MIC [15] of 64 µg/mL (≈ 193 µM). For the same compound, the MIC [16] was 32 µg/mL (≈ 96.6 µM), the MIC [17] was 16 µg/mL (≈ 48.3 µM) and the MIC [18] was “inactive”. For the same compound, the MIC [19] was 2 µg/mL (≈ 6.04 µM), the MIC [20] was “inactive” and the MIC [21] was “inactive”. The MIC [22] was 32 µg/mL (≈ 96.6 µM), the MIC [23] was “inactive” and the MIC [24] was “inactive”. It also gave an MIC [25] of 32 µg/mL (≈ 96.6 µM).
